Published values gathered from unrelated publications.
Protocols differ between the studies behind these lines.
Target: Ephrin type-A receptor 7 (EPHA7, Homo sapiens, UniProt Q15375)

| Structure (SMILES) | test | setting | remaining binding [%] |
| --- | --- | --- | --- |
| O=C(Nc1cnc(Oc2ccc(F)cc2)nc1)N1CCc2ncccc2[C@@H]1c1ccc(F)cc1 | cell-free assay, competition with immobilised ligand | 1 µM | 88 |
| CNC(=O)[C@@H]1CC[C@@H](n2c(-c3ccc4cnccc4c3)nc3ccc(C(=O)NCc4cccc(C(N)=O)c4)cc32)C1 | binding, competition with immobilised ligand | 1 µM | 100 |
| Cc1cc(-n2nc(Cc3cc(F)cc(C(F)(F)F)c3)nc2C)ccc1C(N)=O | cell-free assay, competition with immobilised ligand | 1 µM | 98 |
| N[C@H]1CCN(c2nccc(-c3cnn4ncccc34)n2)C1 | binding | 1 µM | 100 |
| CCN1CCN(Cc2ccc(C(=O)Nc3ccc(C)c(Oc4ccc5c(c4)CC(=O)N5)c3)cc2C(F)(F)F)CC1 | binding, competition with immobilised ligand | 1 µM | 89 |
| COc1ncc2cc3ccccc3nc2c1C#N | cell-free assay, competition with immobilised ligand | 5 µM | 95 |
| O=C(c1ccc(Nc2ncc(Cl)c(-c3cc4ccccc4s3)n2)cc1)N1CCC(N2CCCC2)CC1 | binding, competition with immobilised ligand | 1 µM | 49 |
| Cn1cc(Cl)c2c(Oc3c(F)cc(Nc4cc(Cl)nc(N)n4)cc3F)ccnc21 | cell-free assay, competition with immobilised ligand | 0.1 µM | 96 |
| COc1ccnn2ncc(-c3ccnc(N(C)C)n3)c12 | binding | 1 µM | 93 |
| c1cncc(-c2cccc(Nc3nccc(NC4CCCCC4)n3)c2)c1 | binding, competition with immobilised ligand | 10 µM | 100 |
| CN(C)C(=O)Cn1cc(-c2nc(C3(c4ccc(-c5cnc(N)nc5)cc4)CC3)no2)cn1 | cell-free assay, competition with immobilised ligand | 1 µM | 92 |
| O=C(Nc1c[nH]nc1C(=O)NC1CCNCC1)c1cc(F)cc(F)c1 | binding, competition with immobilised ligand | 1 µM | 100 |
| O=C(NCCCN1CCOCC1)c1ccc(Nc2nccc(-c3cc4ccccc4s3)n2)cc1 | binding, competition with immobilised ligand | 1 µM | 100 |
| CN(C)c1ncc(F)c(-c2cnn3ncccc23)n1 | binding | 1 µM | 100 |
| Nc1ncc2c(n1)-c1c([nH]c3ccc(C#CC4CC4)cc13)CCCC2 | binding, competition with immobilised ligand | 1 µM | 100 |
| F[C@@H]1CCN(c2nccc(-c3cnn4ncccc34)n2)C1 | binding | 1 µM | 100 |
| CNC(=O)Nc1ccc2c(c1)[C@@]1(CC2)OC(=O)N(CC(=O)N(Cc2ccc(F)cc2)[C@@H](C)C(F)(F)F)C1=O | cell-free assay, competition with immobilised ligand | 1 µM | 100 |
| C[C@@H]1CCN(c2nccc(-c3cnn4ncccc34)n2)C1 | binding | 1 µM | 84 |
| O=C(Nc1cccnn1)N1CCC(=Cc2cccc(Oc3ccc(C(F)(F)F)cn3)c2)CC1 | cell-free assay, competition with immobilised ligand | 1 µM | 95 |
| c1cnn2ncc(-c3ccnc(N4CCC45COC5)n3)c2c1 | binding | 1 µM | 93 |
| Cc1cnc(Nc2ccc(C(=O)N3CCC(N4CCCC4)CC3)cc2)nc1-c1cc2ccccc2s1 | binding, competition with immobilised ligand | 1 µM | 67 |
